PG9 Ab binder: binders of HIV-1 gp120 antibody PG9, primary screen, biochemical, TR-FRET; AID 624416, 2012; inhibition, % at 6.7 µM; 360,000 tested, 0.43% active; HIV-1 gp120 / PG9 antibody interaction; TR-FRET gp120-PG9 antibody binding; in the data active means inhibition above about 8.5%
NR1D1 modulator: modulators of Rev-erb alpha DNA binding, primary screen, biochemical, FITC-DNA, fluorescence polarization, uHTS. Nuclear receptor subfamily 1 group D member 1 (Homo sapiens), P20393. Rev-erbα–FITC-DNA binding, 90 min. activity, % at 10 µM. 370,000 tested, 0.79% active;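 active means activity above about 14%, limit read from the data; passing the limit was not always enough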;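 further: 0% = DMSO wells with 35 nM protein and 100% = DMSO wells with 750 nM protein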
NR2E3 ag-1: NR2E3 agonists in two-hybrid cells, primary screen, cell-based, luminescence, CHO-S, Gal4-NCOR/VP16-NR2E3; luciferase; inhibition of corepressor binding, % at 3.98 µM; 360,000 tested, 0.35% active; AID 602229, 2012;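 active means inhibition above the mean of all tested compounds plus 3 SD, cut at about 70% in these data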;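 further: 0% = DMSO with NR2E3 transfected cells and 100% = cells lacking NR2E3 construct; higher means lower luciferase signal from less NR2E3 corepressor binding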
Target sequence (Q9Y5X4 whole entry, looked up, the tested form may be a part): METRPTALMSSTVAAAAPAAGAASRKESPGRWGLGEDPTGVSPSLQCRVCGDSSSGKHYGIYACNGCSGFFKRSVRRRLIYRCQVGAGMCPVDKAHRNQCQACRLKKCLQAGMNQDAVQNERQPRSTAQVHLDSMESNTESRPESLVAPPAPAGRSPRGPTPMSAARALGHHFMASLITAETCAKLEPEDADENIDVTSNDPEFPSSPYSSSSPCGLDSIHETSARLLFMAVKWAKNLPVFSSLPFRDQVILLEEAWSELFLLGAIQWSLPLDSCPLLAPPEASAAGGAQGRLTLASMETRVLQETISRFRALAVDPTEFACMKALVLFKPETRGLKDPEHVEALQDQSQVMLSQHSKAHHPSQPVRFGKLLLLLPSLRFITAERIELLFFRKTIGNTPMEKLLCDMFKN
NR2E3 ag-2: inhibitors of NR2E3-RetCOR corepressor binding, primary screen, NR2E3 agonist project, biochemical, TR-FRET, GST-NR2E3, biotin-RetCOR; Photoreceptor-specific nuclear receptor (Homo sapiens), Q9Y5X4; 1536-well; inhibition of corepressor binding, % at 4.78 µM; 320,000 tested, 0.12% active; AID 2300, 2010;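 active means percent inhibition above the cutoff of mean plus 3 SD of all tested compounds, set per screening campaign, cut at about 20% in these data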;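 further: 0% = DMSO wells and 100% = biotin wells as full block of FRET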
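Assay system: NR2E3–RetCOR corepressor complex. Quantity: 1.35 nM GST-NR2E3. Buffer or medium: pH 7.5 Tris-based buffer. Reagent: biotinylated RetCOR corepressor at 7 nM final. Schedule: 5 h at 4 °C. Detection: TR-FRET, emission read at 617 and 671 nm. Replicates: one well per compound, singlicate testing.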
NR2E3 ag confirm: NR2E3 agonist confirmation in cells, cell-based, luminescence, CHO-S two-hybrid; shares compounds with NR2E3 ag-1; CHO-S mammalian two-hybrid NR2E3-NCOR, luciferase luminescence; inhibition, % at 3.98 µM; 2,300 tested, 51% active; AID 624378, 2012;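 active means average inhibition above a cutoff equal to the mean inhibition of all tested compounds plus one SD, cut at about 70% in these data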;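 further: 0% = DMSO in NR2E3 cells and 100% = DMSO in cells lacking NR2E3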
GAL4-VP16 luc: GAL4-VP16 reporter modulators, confirmation, counter-screen for NR2E3 agonist project, cell-based, luminescence, CHO-S, high throughput | shares compounds with NR2E3 ag-1 | CHO-S GAL4-VP16 luciferase reporter | inhibition, % at 3.98 µM | 2,300 tested, 29% active | AID 624379, 2012;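 active means mean inhibition above a cutoff equal to the average over all tested compounds plus one standard deviation, cut at about 70% in these data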;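 further: luciferase from a UAS reporter driven by GAL4-VP16 transactivation; 0% = DMSO with VP16-transfected cells and 100% = DMSO with cells lacking VP16; higher means less reporter light so more repression of VP16 activity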
Active calls of the source: *. Most compounds without a hit are left out; they make up all but 1.4% or so of the library.

What do the screens show for `CC(=O)Oc1c(C)cc(Cl)cc1C(=O)Nc1ccc([N+](=O)[O-])cc1Cl`?
PG9 Ab binder: -0.4; NR1D1 modulator: -1.3; NR2E3 ag-1: 82.7*; NR2E3 ag-2: -1.0; NR2E3 ag confirm: 98.9*; GAL4-VP16 luc: 72.6*

What do the screens show for `CCCCCCSc1ccc(-c2nc3ccc(Cl)cn3c2NCCCC)cc1OC`?
PG9 Ab binder: 0.8; NR1D1 modulator: 6.4; NR2E3 ag-1: -31.1

What do the screens show for `COC(=O)[C@]12C[C@H](CC(=O)NCc3ccc(C)o3)C(=O)N(Cc3ccc(Cl)cc3Cl)C1=C[C@H](C1CCCC1)O[C@@H]2C`?
NR1D1 modulator: 4.2

How did CC(O)(c1cccc(F)c1)c1nc(-c2cc3ccccc3o2)cs1 (stereo not drawn) do in these assays?
PG9 Ab binder: 0.5; NR1D1 modulator: 0.7; NR2E3 ag-1: 33.9

Results for c1ccc(-c2noc(-c3ccc4ccccc4c3)n2)nc1 ?
NR2E3 ag-1: 48.4; NR2E3 ag-2: -1.6; NR2E3 ag confirm: 18.7; GAL4-VP16 luc: -44.3

What do the screens show for `CC12CCC(=O)C=C1CCC1C2CCC2(C)C(c3csc(N)n3)CCC12` (stereo not drawn)?
PG9 Ab binder: 0.1; NR1D1 modulator: 3.9; NR2E3 ag-1: 75.2*; NR2E3 ag confirm: 94.1*; GAL4-VP16 luc: 76.2*

What do the screens show for `Cc1sc2nc(-c3cccnc3)[nH]c(=O)c2c1-c1ccccc1`?
PG9 Ab binder: 0.1; NR1D1 modulator: -3.3; NR2E3 ag-1: -6.0; NR2E3 ag-2: 6.2

How did COC(=O)c1cc2c(c3c4cc(OC)ccc4n(S(=O)(=O)c4ccc(OC)cc4)c13)C(=O)N(Cc1ccccc1OC)C2 do in these assays?
PG9 Ab binder: 1.2; NR1D1 modulator: 10.5

What do the screens show for `COc1ccc(OC)c(Nc2nc(-c3c(C)nc4ncccn34)cs2)c1`?
PG9 Ab binder: -4.4; NR1D1 modulator: 6.0; NR2E3 ag-1: 49.2; NR2E3 ag-2: 0.7; NR2E3 ag confirm: -32.6; GAL4-VP16 luc: 18.8

How did CCCN1CCCCC(NC(=O)OC(C)(C)C)C1=O (stereo not drawn) do in these assays?
PG9 Ab binder: -1.0; NR1D1 modulator: -4.0

How did O=NN(CCCl)C(=O)NCC1=C[N+](=O)CC=C1 do in these assays?
PG9 Ab binder: 2.3; NR1D1 modulator: -1.3; NR2E3 ag-1: -1.9

What do the screens show for `COc1ccc2oc(C(=O)OCC(=O)N3CCN(S(=O)(=O)c4ccccc4)CC3)c(C)c2c1`?
PG9 Ab binder: -1.0; NR1D1 modulator: 0.0; NR2E3 ag-1: 50.6; NR2E3 ag-2: -6.4; NR2E3 ag confirm: 90.1*; GAL4-VP16 luc: 71.5*

Results for O=c1c2ccccc2c(-c2ccccc2)nn1Cc1c(Cl)cccc1Cl ?
PG9 Ab binder: 1.1; NR1D1 modulator: 6.1; NR2E3 ag-1: -5.0; NR2E3 ag-2: 1.1

How did COC(=O)C[C@H]1CC[C@@H]2[C@H](COc3ccc(NS(C)(=O)=O)cc3C(=O)N2C)O1 do in these assays?
NR1D1 modulator: 5.3

What do the screens show for `O=C(c1ccc(CSc2nc3ccncc3[nH]2)cc1)N1CCN(c2cccc(Cl)c2)CC1`?
PG9 Ab binder: 0.3; NR1D1 modulator: -0.6; NR2E3 ag-1: 87.9*; NR2E3 ag-2: 2.1; NR2E3 ag confirm: 97.5*; GAL4-VP16 luc: 69.3

How did CCOC(=O)c1c(NC(=O)/C=C/C(=O)O)sc(C)c1-c1ccc(C(C)(C)C)cc1 do in these assays?
PG9 Ab binder: 1.2; NR1D1 modulator: -1.4; NR2E3 ag-1: 53.2; NR2E3 ag-2: 0.0; NR2E3 ag confirm: 50.9; GAL4-VP16 luc: 7.6

What do the screens show for `CC(C)(O/N=C(\C(=O)N[C@@H]1C(=O)N2C(C(=O)O)=C(C[n+]3ccccc3)CSC12)c1csc(N)n1)C(=O)O` (stereo partly drawn)?
NR1D1 modulator: 1.5

Results for Cc1c(NC(=O)C2CCCN(S(=O)(=O)c3ccc(C(C)(C)C)cc3)C2)c(=O)n(-c2ccccc2)n1C (stereo not drawn) ?
NR1D1 modulator: -3.8

Results for Cc1cc(=O)n2nc(N3CCCC(C(=O)NCc4ccc(F)cc4)C3)sc2n1 (stereo not drawn) ?
PG9 Ab binder: -0.8; NR1D1 modulator: 0.1; NR2E3 ag-1: -29.7; NR2E3 ag-2: -3.0

Source: PubChem BioAssay
